Laboratory results: ChEMBL document CHEMBL1127856, “Synthesis and structure-activity studies on acidic amino acids and related diacids as NMDA receptor ligands” (J Med Chem, 1994)

Tests used:
[1] = biological target: T1, Glutamate receptor ionotropic, AMPA (Rattus norvegicus, UniProt P19490+P19491+P19492+P19493); assay: Tested in vitro for the concentration required to inhibit [3H]AMPA radioligand at EAA receptor sites in rat cortical membranes; format: cell membranes
Method in brief: (§1)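 Radioligand displacement ([3H]AMPA or [3H]CPP) in rat cortical membranes prepared by the Ransom and Stec method.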

Glutamate NMDA receptor [2] = assay: Tested in vitro for the concentration required to inhibit [3H]CPP radioligand at EAA receptor sites in rat cortical membranes; format: cell membranes; method in brief: as §1
Glutamate NMDA receptor [3] = assay: Stimulation of [3H]-MK-801 binding to EAA receptor sites in rat cortical membranes
Rattus norvegicus [4] = organism: Rattus norvegicus; assay: Effective concentration in vitro as electropharmacological activity in the rat cortical wedge preparation; format: functional
Method in brief: (§2)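 Rat brain wedges (500 μm) containing cerebral cortex and corpus callosum, separated by a grease gap. The cortex side is perfused with Mg2+-free oxygenated Krebs buffer containing the compounds, and the callosum side with Mg2+- and Ca2+-free Krebs. DC potentials are recorded via Ag/AgCl electrodes. Agonists for antagonism: NMDA 10 μM, AMPA 5 μM, kainic acid 10 μM. Dose–response curves come from single experiments, each repeated at least twice.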

[5] = biological target: Glutamate receptor ionotropic, NMDA 2C (Rattus norvegicus) (UniProt Q00961); assay: pKa was determined; format: functional
Chain of Glutamate receptor ionotropic, NMDA 2C (Rattus norvegicus) (Q00961 20-1237 limits assumed): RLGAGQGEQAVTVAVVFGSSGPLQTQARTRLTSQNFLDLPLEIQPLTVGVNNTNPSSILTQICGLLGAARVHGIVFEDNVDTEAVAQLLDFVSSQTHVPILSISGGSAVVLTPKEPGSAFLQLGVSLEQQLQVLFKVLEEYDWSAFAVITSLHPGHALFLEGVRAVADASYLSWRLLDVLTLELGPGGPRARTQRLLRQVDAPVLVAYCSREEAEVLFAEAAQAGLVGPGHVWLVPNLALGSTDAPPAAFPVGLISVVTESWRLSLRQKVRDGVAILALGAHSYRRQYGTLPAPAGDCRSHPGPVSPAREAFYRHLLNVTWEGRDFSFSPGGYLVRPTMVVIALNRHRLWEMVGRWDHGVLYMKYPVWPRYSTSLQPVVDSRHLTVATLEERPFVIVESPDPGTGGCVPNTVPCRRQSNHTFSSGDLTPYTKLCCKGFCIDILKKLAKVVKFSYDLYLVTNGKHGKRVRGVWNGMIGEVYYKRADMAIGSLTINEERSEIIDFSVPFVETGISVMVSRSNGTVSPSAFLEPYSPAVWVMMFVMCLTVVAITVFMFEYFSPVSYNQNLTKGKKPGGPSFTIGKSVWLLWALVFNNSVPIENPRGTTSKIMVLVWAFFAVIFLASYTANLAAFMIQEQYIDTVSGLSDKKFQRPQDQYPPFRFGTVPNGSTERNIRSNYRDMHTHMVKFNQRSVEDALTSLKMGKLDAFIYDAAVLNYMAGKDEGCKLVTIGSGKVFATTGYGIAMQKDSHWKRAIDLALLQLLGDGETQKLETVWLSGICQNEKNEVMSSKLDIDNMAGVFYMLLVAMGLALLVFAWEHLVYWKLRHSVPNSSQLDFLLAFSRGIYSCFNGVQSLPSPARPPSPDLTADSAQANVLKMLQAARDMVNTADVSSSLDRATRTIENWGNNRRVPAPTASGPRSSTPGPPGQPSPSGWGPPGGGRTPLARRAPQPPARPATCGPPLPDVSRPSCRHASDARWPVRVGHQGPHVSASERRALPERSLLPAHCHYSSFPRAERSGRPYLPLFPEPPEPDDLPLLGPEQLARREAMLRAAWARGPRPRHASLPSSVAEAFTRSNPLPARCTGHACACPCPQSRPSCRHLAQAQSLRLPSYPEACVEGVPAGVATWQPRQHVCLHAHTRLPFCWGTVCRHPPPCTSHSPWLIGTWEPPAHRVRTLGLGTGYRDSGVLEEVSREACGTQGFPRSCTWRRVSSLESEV

[6] = biological target: T1, Glutamate receptor ionotropic, AMPA; assay: Tested in vitro for the concentration required to inhibit [3H]AMPA radioligand at AMPA receptor sites in rat cortical membranes; format: cell membranes
[7] = biological target: Glutamate NMDA receptor (Rattus norvegicus) (UniProt P35439+Q00959+Q00960+Q00961+Q62645+Q8VHN2+Q9R1M7); assay: Inhibition of [3H]CPP radioligand at EAA receptor sites in rat cortical membranes at 100 uM concentration; format: cell membranes; conditions: Membrane; method in brief: as §1
Rattus norvegicus [8] = organism: Rattus norvegicus; assay: Effective concentration in vitro as electropharmacological activity in the rat cortical wedge preparation; antagonist; format: functional; method in brief: as §2
[9] = biological target: Glutamate receptor ionotropic, AMPA (Rattus norvegicus) (UniProt P19491+P19492+P19493+P19490); assay: Inhibition of [3H]AMPA radioligand at EAA receptor sites in rat cortical membranes at 100 uM concentration; format: cell membranes; conditions: Membrane; method in brief: as §1

SMILES: CSC(C(=O)O)c1c(O)noc1C (configuration not stated)
- IC50 [1]: > 100 µM
- IC50 (Glutamate NMDA receptor [2]): > 100 µM
- EC50 (Glutamate NMDA receptor [3]): > 100 µM
- EC50 (Rattus norvegicus [4]): > 5000 µM

SMILES: NC1(C(=O)O)CCCCc2onc(O)c21 (configuration not stated)
- IC50 [1]: > 100 µM
- IC50 (Glutamate NMDA receptor [2]): > 100 µM
- EC50 (Glutamate NMDA receptor [3]): > 100 µM
- EC50 (Rattus norvegicus [4]): 2500 µM

SMILES: O=C(O)c1cccnc1C(=O)O [QUINOLINIC ACID]
- IC50 [1]: > 100 µM
- IC50 (Glutamate NMDA receptor [2]): > 100 µM
- pKa [5]: < 2
- EC50 (Rattus norvegicus [4]): 1500 µM

SMILES: CC(C)(C)c1onc(O)c1CC(N)C(=O)O (configuration not stated)
- IC50 (Glutamate NMDA receptor [2]): > 100 µM
- EC50 (Glutamate NMDA receptor [3]): > 100 µM
- EC50 (Rattus norvegicus [4]): 48 µM

SMILES: CNC(C(=O)O)c1c(C)o[nH]c1=O (configuration not stated)
- IC50 [1]: > 100 µM
- IC50 (Glutamate NMDA receptor [2]): 18.3 µM
- EC50 (Glutamate NMDA receptor [3]): 50 µM
- EC50 (Rattus norvegicus [4]): 70 µM

SMILES: COC(C(=O)O)c1c(O)noc1C (configuration not stated)
- IC50 [1]: > 100 µM
- IC50 (Glutamate NMDA receptor [2]): > 100 µM
- EC50 (Glutamate NMDA receptor [3]): > 100 µM
- EC50 (Rattus norvegicus [4]): > 5000 µM

SMILES: Cc1o[nH]c(=O)c1C(N)C(=O)O (configuration not stated)
- IC50 [1]: > 100 µM
- EC50 (Glutamate NMDA receptor [3]): 0.45 µM
- EC50 (Rattus norvegicus [4]): 4.3 µM

SMILES: NC(C(=O)O)c1c(O)noc1CO (configuration not stated)
- IC50 [1]: > 100 µM
- EC50 (Glutamate NMDA receptor [3]): 5 µM
- EC50 (Rattus norvegicus [4]): 8 µM

SMILES: NC(Cc1c(O)noc1CBr)C(=O)O (configuration not stated)
- IC50 [6]: 0.03 µM
- EC50 (Glutamate NMDA receptor [3]): > 100 µM
- EC50 (Rattus norvegicus [4]): 13 µM

SMILES: CC(C)(C)c1onc(O)c1C(N)C(=O)O (configuration not stated)
- inhibition [7]: 25%
- IC50 [1]: > 100 µM
- IC50 (Glutamate NMDA receptor [2]): > 100 µM
- EC50 (Rattus norvegicus [8]): Antagonist
- inhibition [9]: 8%
- EC50 (Glutamate NMDA receptor [3]): > 100 µM

SMILES: NC(Cc1c(O)noc1CO)C(=O)O (configuration not stated)
- IC50 [1]: 0.4 µM
- IC50 (Glutamate NMDA receptor [2]): > 100 µM
- EC50 (Glutamate NMDA receptor [3]): > 100 µM
- EC50 (Rattus norvegicus [4]): 110 µM
